Bioassay records: PubChem, several laboratories
MrgX1 ag: agonists of human MrgX1 receptor, primary screen, HEK293 cells, Fluo-4 calcium flux | 0.44% of 310,000 active | AID 588627, 2011 | Mas-related G-protein coupled receptor member X1 (Homo sapiens), Q96LB2 | Fluo-4 calcium fluorescence, agonist mode; hits give high values | B-score at 10 µM;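 active means calcium response B-score plate-corrected fluorescence ratio at least 3 library SD, with starting fluorescence B-score inside 5 SD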
Target sequence (Q96LB2 whole entry, looked up): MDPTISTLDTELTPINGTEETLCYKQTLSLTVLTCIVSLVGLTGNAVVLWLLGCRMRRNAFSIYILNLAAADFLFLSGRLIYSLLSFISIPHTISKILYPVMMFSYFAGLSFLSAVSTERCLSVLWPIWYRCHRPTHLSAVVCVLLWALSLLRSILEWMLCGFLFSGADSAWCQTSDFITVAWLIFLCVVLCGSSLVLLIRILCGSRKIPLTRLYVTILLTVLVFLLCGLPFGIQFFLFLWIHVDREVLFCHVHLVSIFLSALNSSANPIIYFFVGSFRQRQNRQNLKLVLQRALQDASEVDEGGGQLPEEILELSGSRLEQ
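Material: MrgX1-expressing HEK293 cells / Dosing: compound as first of three additions / Incubation: overnight seeding, then 1 h dark dye loading / Signal: Fluo-4 NW calcium fluorescence / Evaluation: B-scored fluorescence response ratio / Benchmarks: positive and negative control wells on each plate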
MrgX1 allo act: positive allosteric modulators of MrgX1, primary screen, HEK293 cells, Fluo-4 calcium flux; Mas-related G-protein coupled receptor member X1 (Homo sapiens), Q96LB2; FDSS; hits give high values; B-score at 10 µM; 0.63% of 310,000 active;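 active means plate-corrected calcium response at least 3 library SD above typical, normal starting fluorescence, not activating the receptor alone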;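 further: compound read alongside a low EC10 to EC30 dose of BAM8-22 agonist; peak minus trough fluorescence over baseline measured at the second addition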
RGS4 inh: RGS4 inhibitors, primary screen, cell-based, HEK293 M3R inducible RGS4, calcium flux | Fluo-4 calcium flux; hits give high values; triggered by carbachol at its EC20 | 0.45% of 310,000 active | Regulator of G-protein signaling 4 (Homo sapiens), P49798 | B-score at 10 µM;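 active means B-score, a plate-corrected calcium signal, over three deviations above library mean, with baseline fluorescence within five deviations of library mean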;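 further: RGS4 expression induced by doxycycline in cells with stable M3 receptor; B-score is computed from the integrated fluorescence ratio over baseline after carbachol; higher B-score means a larger calcium signal and so more RGS4 inhibition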
MrgX1 antagonist: antagonists of human MrgX1 receptor, primary screen, HEK293 cells, Fluo-4 calcium flux | 1.3% of 310,000 active | B-score at 10 µM | BAM8-22 antagonism; hits give low values | AID 588676, 2011;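 active means calcium-response B-score plate-corrected more than 3 library SD below zero, starting fluorescence within 5 deviations, no agonist response on first addition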;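 further: peak minus trough fluorescence over baseline after final BAM8-22 challenge near maximal dose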
PHOSPHO1 block: PubChem AID 1565; inhibition, % at 13.3 µM; 1.1% of 290,000 active; recombinant PHOSPHO1, absorbance phosphatase assay; Phosphoethanolamine/phosphocholine phosphatase (Homo sapiens), Q8TCT1; in the data active means inhibition above about 60%
Target sequence (Q8TCT1 whole entry, looked up): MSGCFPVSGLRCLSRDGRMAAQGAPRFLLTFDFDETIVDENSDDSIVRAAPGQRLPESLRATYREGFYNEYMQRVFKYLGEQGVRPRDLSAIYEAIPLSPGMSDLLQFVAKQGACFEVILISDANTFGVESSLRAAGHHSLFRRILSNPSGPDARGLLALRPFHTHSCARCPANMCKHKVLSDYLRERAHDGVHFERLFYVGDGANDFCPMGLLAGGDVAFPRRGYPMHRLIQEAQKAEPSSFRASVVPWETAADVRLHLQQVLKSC
RGS4 pot: RGS4 potentiators or activators, primary screen, cell-based, HEK293 M3R inducible RGS4, calcium flux; B-score at 10 µM; 0.92% of 310,000 active; carbachol calcium flux Fluo4; hits give low values;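 active means B-score of the integrated calcium signal more than 4 SD below the library mean, with starting fluorescence not abnormally high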;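 further: negative B-score means reduced calcium response which marks RGS4 activation or potentiation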
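Also added: carbachol at ECmax as muscarinic agonist stimulus; Assay system: HEK293 cells with stable M3R and inducible RGS4; Timing: overnight RGS4 induction, 30 min dye load 37 °C, 20 min compound RT; Measured by: Fluo4-AM (2 µM) calcium-flux fluorescence, kinetic read.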
RGS4 inh valid: enhanced carbachol calcium response, M3R/RGS4 cells, RGS4 inhibitor project, cell-based, validation screen, HEK293 M3R/RGS4, calcium flux. carbachol calcium Fluo-4 fluorescence; carbachol added at its EC20; 0 = buffer wells, 100 = carbachol control. shares compounds with RGS4 inh. calcium response, % at 10 µM. 65% of 1,700 active;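 active means duplicate-averaged calcium response above the buffer-only control mean plus 5 SD of those controls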;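 further: integrated fluorescence ratio F max minus min over baseline F0; higher response in RGS4-induced cells means RGS4 inhibition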
M3R Ca ctr: carbachol calcium response in non-induced M3R cells, confirmation, counter-screen for RGS4 inhibitor project, cell-based, HEK293 M3R. 20% of 1,900 active. AID 493000, 2010. activity (percent), % at 10 µM. shares compounds with RGS4 inh. carbachol calcium Fluo-4; submaximal (EC20) carbachol stimulus; buffer wells 0%, carbachol control wells 100%; call rule not given here;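 further: RGS4 induction absent so cells express M3R without RGS4; higher means more calcium signal and flags a non-specific hit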
RGS4 inh ctr2: second counter-screen for RGS4 inhibitors: non-induced cells without carbachol. 22% of 1,900 active. AID 493001. shares compounds with RGS4 inh. calcium response (agonist-mode artifact), % at 10 µM. HEK293 M3R/RGS4 non-induced, Fluo-4 calcium, no carbachol; normalised: buffer wells 0%, carbachol wells 100%;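 active means duplicate-averaged calcium rise in uninduced cells above buffer wells' mean plus 5 SD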
The depositor's hits bear a star; i = inactive; / = no result given. Only some compounds are listed: those with a hit (about 4.5% of all), similar ones and a draw of the others.

SMILES | MrgX1 ag | MrgX1 allo act | RGS4 inh | MrgX1 antagonist | PHOSPHO1 block | RGS4 pot | RGS4 inh valid | M3R Ca ctr | RGS4 inh ctr2
Cc1ccc(-c2nnc(N3CCCCC3)c3ccccc23)cc1 | i | i | i | i | 20 | i | / | / | /
CCN1CCN(C(=O)CN(c2ccc(F)cc2)S(=O)(=O)c2ccc(OC)c(OC)c2)CC1 | i | i | i | i | 31 | i | / | / | /
Cc1cc(C(=O)CSc2nnnn2-c2ccccc2)c(C)n1CC1CCCO1 (stereo not drawn) | i | i | i | i | 51 | i | / | / | /
O=C(Cc1cccs1)NCc1cccc(Br)c1 | i | i | i | i | 35 | i | / | / | /
CCOC(=O)/C(C#N)=C/c1cn(CCC(=O)O)nc1-c1ccc(Cl)cc1 | i | i | i | i | -6 | i | i | i | i
CCN1C(=O)C(O)(CC(=O)/C=C/C=C/c2ccccc2)c2ccccc21 (stereo not drawn) | i | i | i | i | 34 | i | / | / | /
COc1cccc2[nH]c3c(N4CCc5ccccc5C4)ncnc3c12 | i | i | i | i | 24 | i | / | / | /
COc1cc(NS(=O)(=O)c2ccc(Nc3nc(-c4ccccc4)cs3)cc2)nc(OC)n1 | i | i | 8* | i | -7 | i | 18%* | i | i
Cc1cc([N+](=O)[O-])nn1CCCC(=O)NCc1ccccc1 | i | i | i | i | 15 | i | / | / | /
COc1cc(/C=C2\SC(=S)N(C(C(=O)O)c3ccccc3)C2=O)ccc1O (stereo not drawn) | i | i | i | i | 33 | i | / | / | /
Cc1ccc(NC(=O)c2[nH]cnc2C(=O)NN)cc1 | i | i | i | i | 17 | i | / | / | /
O=C1NN(c2ccccc2)C(=O)/C1=C/c1ccc(Sc2cccc3ccccc23)o1 | i | i | 12* | i | -5 | i | i | i | i
Cc1noc(NS(=O)(=O)c2ccc(N/C=C\C(=O)c3ccncc3)cc2)c1C | i | i | i | i | -7 | i | / | i | i
Cc1[nH]n(-c2ccccc2)c(=O)c1C(C[N+](=O)[O-])c1ccc(F)cc1 (stereo not drawn) | i | i | i | i | 4 | i | / | i | 7.5%*
O=C(NCCCO)/C(=C\c1ccco1)NC(=O)c1ccco1 | i | i | i | i | 29 | i | / | / | /
O=C(NC12CC3CC(CC(C3)C1)C2)C1CCCN1C(=O)Nc1ccccc1 (stereo not drawn) | i | i | i | i | -4 | i | / | / | /
CC1=NN(c2ccc(C)cc2C)C(=O)C1C(c1cccc(O)c1)C1C(=O)N(c2ccc(C)cc2C)N=C1C (stereo not drawn) | i | i | 5.3* | i | -6 | i | 14%* | 50%* | i
CCCC(CCC(=O)Nc1ccn(-c2ccccc2)n1)C(=O)O (stereo not drawn) | i | i | i | i | 4 | i | / | / | /
COc1ccc(-n2c(SCC(=O)NCC3CCCO3)nc3c(c2=O)SC(C)C3)cc1 (stereo not drawn) | i | i | i | i | 58 | i | / | / | /
COc1ccc(C(=O)/C=C/c2ccsc2)cc1CSCC(=O)O | i | i | 5* | i | 33 | i | 10%* | i | i
COc1ccc(C2=Nn3c(nnc3-c3ccccc3)SC2)cc1OC | i | i | i | i | 20 | i | / | i | i
N#Cc1c(N)nc(SCC(=O)NC2CCCCC2)c(C#N)c1-c1ccc(Cl)cc1 | i | i | i | i | 0 | i | / | / | /
COC(=O)/C=c1\sc2ncnn2c1=O | i | i | 11* | i | 10 | i | i | i | i
Cc1ccc(Nc2nc(N)nc(CN3CCN(Cc4ccc5c(c4)OCO5)CC3)n2)cc1C | / | / | i | / | 6 | i | i | i | i
COc1ccc(-c2nnc(Nc3ccc(OC)c(C(=O)N4CCCCC4)c3)c3ccccc23)cc1 | i | i | i | i | -19 | i | / | i | i
SMILES | MrgX1 ag | MrgX1 allo act | RGS4 inh | MrgX1 antagonist | PHOSPHO1 block | RGS4 pot | RGS4 inh valid | M3R Ca ctr | RGS4 inh ctr2
C=CCNC(=O)/C(=C/c1cccc([N+](=O)[O-])c1)NC(=O)c1ccco1 | i | i | i | i | 15 | i | / | / | /
Cc1noc(NS(=O)(=O)c2ccc(N/C=C/C(=O)c3ccc(F)cc3)cc2)c1C | i | i | i | i | -23 | i | / | i | i
COc1ccc(/C(O)=C2/C(=O)C(=O)N(CCCN3CCOCC3)C2c2ccc(N(C)C)cc2)cc1 (stereo not drawn) | i | i | i | i | 19 | i | / | / | /
Cc1cc(C(=O)N/N=C/c2ccc(N(C)C)o2)cs1 | i | i | 8.7* | i | 23 | i | i | i | i
COc1cccc(/C=C2\C(=O)C(=O)c3ccccc32)c1 | 30* | i | 11* | i | 20 | i | 14%* | i | 10%*
CCOC(=O)CN(C(=O)CSc1nnc(CNc2ccc(F)cc2)n1C)c1ccccc1 | i | i | i | i | 16 | i | / | / | /
CCCCNC(=S)NC(=O)c1ccc([N+](=O)[O-])cc1 | i | i | i | i | 24 | i | / | / | /
Cc1ccc(C)c(-n2c(-c3cccnc3)n[nH]c2=S)c1 | i | i | i | i | 13 | i | / | / | /
O=C(NCc1ccco1)c1cc2nc(-c3ccc4c(c3)OCO4)cc(C(F)(F)F)n2n1 | i | i | 4.7* | i | 9 | i | i | i | 16%*
Cc1cc(O)ccc1N=Cc1c(C(F)(F)F)[nH][nH]c1=O | i | i | 6.8* | i | 25 | i | 18%* | i | 21%*
CCCc1ccc(-c2cc(NC(=O)CSc3nnc(N)s3)n(-c3ccccc3)n2)cc1 | i | i | 8.8* | i | -2 | i | 20%* | i | i
